Laboratory results taken from ChEMBL document CHEMBL4715758, “Hit-to-Lead Optimization of a Novel Class of Potent, Broad-Spectrum Trypanosomacides” (J Med Chem, 2016).
Active and inactive are the calls of the source. The calls are words filed in the database; no cut-off is given here.

How the values were obtained:
[1] = Selectivity index, ratio of IC50 for cytotoxicity against human HEK293 cells assessed as reduction in cell viability to IC50 for antitrypanosomal activity against Trypanosoma brucei brucei Lister 427 blood stream form; assay type: toxicity, cell-based; details: read-out: Ratio IC50
[2] = system: Trypanosoma brucei brucei; assay: Antitrypanosomal activity against Trypanosoma brucei brucei Lister 427 strain blood stream forms incubated for 48 hrs by resazurin dye based fluorescence assay; assay type: functional, organism-based; details: Lister 427, 48 h
Trypanosoma cruzi = assay: Antitrypanosomal activity against Trypanosoma cruzi Tulahuen strain trypomastigotes infected in rat H9c2 cells incubated for 72 hrs by DRAQ5 DNA dye based imaging analysis; assay type: functional, organism-based; details: H9c2, 72 h
[3] = Selectivity index, ratio of IC50 for cytotoxicity against rat H9c2 cells assessed as reduction in cell viability to IC50 for antitrypanosomal against Trypanosoma cruzi Tulahuen trypomastigotes infected in rat H9c2 cells; assay type: toxicity, cell-based; details: read-out: Ratio IC50
[4] = system: Trypanosoma brucei brucei; assay: Antitrypanosomal activity against Trypanosoma brucei brucei Lister 427 strain blood stream form assessed as parasite growth inhibition at 10 uM incubated for 48 hrs by resazurin dye based fluorescence assay relative to control; assay type: functional; details: for inhibition at 10 µM: Lister 427, 48 h
Method in brief: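 Alamar Blue (resazurin) growth-inhibition screen against T. b. brucei at 10 μM, the same assay used to find the original hit. Compounds reaching 50% or greater inhibition were then taken into concentration–response testing for IC50.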

Row | Compound | selectivity ratio [1] | IC50 [2] [µM] | IC50 (Trypanosoma cruzi) [µM] | selectivity ratio [3] | inhibition at 10 µM [4] [%] | inhibition [4]
1 | O=C(NCCc1csc(-c2ccccc2)n1)c1ccoc1 | 240 | 0.35 |  |  |  | 
2 | CC(C)(C)C(=O)NCCc1csc(-c2ccccc2)n1 | 50 | 1.7 | 6.3 | > 7.9 |  | 
3 | COc1ccccc1-c1nc(CCNC(=O)N2CCCCC2)cs1 | 168 | 0.5 |  |  |  | 
4 | O=C(NCCc1csc(-c2ccccc2)n1)c1cc(Br)co1 | 12 | 2.5 | 5 | > 10 |  | 
5 | Cc1ccccc1-c1nc(CCNC(=O)N2CCCCC2)cs1 | 439 | 0.19 |  |  |  | 
6 | O=C(NCCc1csc(-c2ccccc2)n1)OC1CCCC1 | 280 | 0.3 | 0.4 | > 125 |  | 
7 | O=C(NCCc1csc(-c2ccccc2)n1)C1CCCCC1 |  |  | 0.32 |  |  | 
8 | O=C(NCCc1csc(-c2ccccc2)n1)c1cccnc1 |  |  | 2.5 |  |  | 
9 | O=C(NCCc1csc(-c2ccccc2)n1)c1ccc[nH]1 |  |  | 6.3 |  |  | 
10 | CC(C)N(C(=O)NCCc1csc(-c2ccccc2)n1)C(C)C | 10 | 9.6 | 32 | > 1.5 |  | 
11 | O=C(NCCc1csc(-c2ccccn2)n1)c1ccccc1 |  |  | 6.3 |  |  | 
12 | O=C(NCCc1csc(-c2ccccn2)n1)C1CCCC1 | 21 | 4 |  |  |  | 
13 | O=C(NCCc1csc(-c2ccc(Cl)cc2)n1)N1CCCCC1 | 55 | 1.5 |  |  |  | 
14 | O=C(NCCc1csc(-c2ccccc2)n1)n1cccc1 | 38 | 1.1 |  |  |  | 
15 | CC(C)(C)OC(=O)NCCc1csc(-c2ccccc2)n1 |  |  |  |  | < 50 | 
16 | N#Cc1ccccc1-c1nc(CCNC(=O)N2CCCCC2)cs1 | 148 | 0.56 | 0.79 | > 63 |  | 
17 | O=C(NCCc1csc(-c2ccccc2)n1)c1cccs1 |  |  | 0.4 |  |  | 
18 | COc1cccc(-c2nc(CCNC(=O)N3CCCCC3)cs2)c1 | 62 | 0.67 |  |  |  | 
19 | O=C(NCCc1csc(-c2ccccc2)n1)OCC1CC1 | 86 | 0.97 | 3.2 | > 15 |  | 
20 | O=S(=O)(NCCc1csc(-c2ccccc2)n1)N1CCCC1 |  |  | 32 |  |  | inactive
21 | CC(C)N(C)C(=O)NCCc1csc(-c2ccccc2)n1 | 212 | 0.39 | 1 | > 50 |  | 

Row | Compound | selectivity ratio [1] | IC50 [2] [µM] | IC50 (Trypanosoma cruzi) [µM] | selectivity ratio [3] | inhibition at 10 µM [4] [%] | inhibition [4]
22 | CC(C)NC(=O)NCCc1csc(-c2ccccc2)n1 | 93 | 0.9 | 1.6 | > 31 |  | 
23 | O=C(NCCc1csc(-c2ccccc2)n1)c1cccc(O)c1 |  |  |  |  | < 50 | 
24 | O=C(NCCc1csc(-c2ccccc2)n1)N1CCOCC1 |  |  | 3.2 |  |  | 
25 | C#Cc1cccc(C(=O)NCCc2csc(-c3ccccc3)n2)c1 | 27 | 0.76 |  |  |  | 
26 | O=C(NCCc1csc(-c2ccccc2)n1)c1cnccn1 | 20 | 4.1 | 32 | > 1.5 |  | 
27 | COc1ccccc1C(=O)NCCc1csc(-c2ccccc2)n1 | 2 | 10.6 | 10 | > 5 |  | 
28 | O=C(NCCc1csc(-c2cccs2)n1)C1CCCC1 | 35 | 2.4 | 10 | > 5 |  | 
29 | O=C(NCCc1csc(-c2ccccc2)n1)c1ccco1 |  |  | 2 |  |  | 
30 | N#Cc1cccc(C(=O)NCCc2csc(-c3ccccc3)n2)c1 |  |  | 0.79 |  |  | 
31 | O=C(NCCc1csc(-c2ccccc2)n1)c1ccncc1 |  |  | 40 |  |  | 
32 | O=C(NCCc1csc(-c2ccncc2)n1)C1CCCC1 | 9 | 9.1 | 32 | > 1.5 |  | 
33 | N#Cc1cccc(-c2nc(CCNC(=O)N3CCCCC3)cs2)c1 | 149 | 0.28 |  |  |  | 
34 | O=C(NCCc1csc(-c2cccnc2)n1)c1ccccc1 |  |  | 40 |  |  | 
35 | N#Cc1ccc(C(=O)NCCc2csc(-c3ccccc3)n2)cc1 |  |  | 0.4 | > 126 | < 50 | 
36 | COc1ccc(C(=O)NCCc2csc(-c3ccccc3)n2)cc1 |  |  |  |  | < 50 | 
37 | N#Cc1ccccc1C(=O)NCCc1csc(-c2ccccc2)n1 |  |  |  |  | < 50 | 
38 | O=C(NCCc1csc(-c2ccccc2)n1)c1cccc2ccccc12 |  |  |  |  | < 50 | 
39 | O=C(NCCc1csc(-c2ccccc2)n1)c1cscn1 | 68 | 1.2 |  |  |  | 
40 | O=S(=O)(NCCc1csc(-c2ccccc2)n1)c1ccccc1 |  |  | 20 |  |  | inactive
41 | O=C(NCCc1csc(-c2ccccc2)n1)c1ccon1 | 113 | 0.74 | 2.5 | > 19 |  | 
42 | O=C(NCCc1csc(-c2ccccc2)n1)C1CCOCC1 | 17 | 5 |  |  |  | 

Row | Compound | selectivity ratio [1] | IC50 [2] [µM] | IC50 (Trypanosoma cruzi) [µM] | selectivity ratio [3] | inhibition at 10 µM [4] [%] | inhibition [4]
43 | Cc1ccc(C(=O)NCCc2csc(-c3ccccc3)n2)o1 | 22 | 1.9 |  |  |  | 
44 | COc1cccc(C(=O)NCCc2csc(-c3ccccc3)n2)c1 | 26 | 1.9 | 3.2 | > 15 |  | 
45 | O=C(CC1CC2CCC1C2)NCCc1csc(-c2ccccc2)n1 (racemic) |  |  |  |  | < 50 | 
46 | CCN(CC)C(=O)NCCc1csc(-c2ccccc2)n1 | 320 | 0.26 | 1 | > 50 |  | 
47 | CC(C)C(=O)NCCc1csc(-c2ccccc2)n1 | 16 | 5.3 | 40 | > 1.2 |  | 
48 | O=C(NCCc1csc(-c2cccnc2)n1)C1CCCC1 | 13 | 6.6 | 20 | > 2.5 |  | 
49 | O=C(NCCc1csc(-c2ccccc2)n1)C1CC2C=CC1O2 (racemic) | 15 | 5.5 |  |  |  | 
50 | Cc1ccc(-c2nc(CCNC(=O)N3CCCCC3)cs2)cc1 | 22 | 3.7 |  |  |  | 
51 | Cc1ccccc1C(=O)NCCc1csc(-c2ccccc2)n1 | 2.5 | 3.3 | 3.2 | > 15 |  | 
52 | CC(C)OC(=O)NCCc1csc(-c2ccccc2)n1 | 385 | 0.22 | 0.4 | > 125 |  | 
53 | O=C(NCCc1csc(-c2ccccc2)n1)c1ccc(Cl)cc1 |  |  |  |  | < 50 | 
54 | C[Si](C)(C)C#Cc1cccc(C(=O)NCCc2csc(-c3ccccc3)n2)c1 | 2.9 | 3.6 | 2 | > 12 |  | 
55 | O=C(NCCc1csc(-c2ccccc2)n1)c1ccccc1O | 18 | 2.3 | 7.9 | > 3 |  | 
56 | O=C(NCCc1csc(-c2cccc(Cl)c2)n1)N1CCCCC1 | 511 | 0.16 |  |  |  | 
57 | N#Cc1ccc(-c2nc(CCNC(=O)N3CCCCC3)cs2)cc1 | 125 | 0.33 |  |  |  | 
58 | O=C(Cc1ccccc1)NCCc1csc(-c2ccccc2)n1 |  |  |  |  | < 50 | 
59 | O=C(NCCc1csc(-c2ccncc2)n1)c1ccccc1 |  |  | 32 |  |  | 
60 | CS(=O)(=O)c1cccc(C(=O)NCCc2csc(-c3ccccc3)n2)c1 | 4.9 | 8.5 | 40 | > 1.2 |  | 
61 | O=C(NCCc1csc(-c2ccccc2)n1)N1CCCCCC1 |  |  | 0.12 |  |  | 
62 | Cc1cccc(C(=O)NCCc2csc(-c3ccccc3)n2)c1 | 21 | 3.9 | 6.3 | > 7.9 |  | 
